Reference: ChEMBL document CHEMBL1142730, “Design of HIV-1 protease inhibitors active on multidrug-resistant virus” (J Med Chem, 2005)
≈ marks a conversion by molar mass, not a printed value.

Legend:
Caco-2 [1] = experiment: In vitro increase in apparent permeability from basolateral to apical was determined in Caco-2 (human colon carcinoma) cells; format: functional, cell-based
Summary of the method: (§1)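 Caco-2 monolayer apparent permeability measured apical-to-basolateral and basolateral-to-apical; reported as Papp in cm/s (×10⁶).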

[2] = In vivo area under the concentration time curve value in dog was determined at a dosage of 20 mg/kg; format: ADME, organism-based, Canis lupus familiaris; design: dose 20 mg/kg
Summary of the method: (§2)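 Oral dosing in dog at 20 mg/kg, coadministered with ritonavir. Compound given as a solution in PEG400 or in 40% w/v hydroxypropyl-β-cyclodextrin with 2% citric acid. Plasma Cmax, Tmax, t1/2 and AUC determined.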

[3] = In vitro solubility at was determined; pH=5; format: ADME
Summary of the method: (§3)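 Aqueous solubility measured at pH 5 and pH 7, expressed in […].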

[4] = Maximum plasma concentration value in dog was determined at a dosage of 20 mg/kg; format: ADME, organism-based, Canis lupus familiaris; design: dose 20 mg/kg; summary of the method: as §2
[5] = In vivo half life value in dog was determined at a dosage of 20 mg/kg; format: ADME, organism-based, Canis lupus familiaris; design: dose 20 mg/kg; summary of the method: as §2
[6] = system: Human immunodeficiency virus 1; experiment: Protease inhibitory activity against HIV-1 r13025 mutant strain was determined; format: functional, organism-based
[7] = molecular target: T1, Human immunodeficiency virus type 1 protease (Human immunodeficiency virus 1, UniProt Q72874); experiment: (§4) Binding affinity against HIV-1 protease
Summary of the method: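 Isothermal titration calorimetry by displacement: the protease was pre-titrated with acetylpepstatin (300 µM) as the weaker binder, then the inhibitor (125 or 200 µM in the syringe) was injected to saturation into protease (9–21 µM). Buffer was 10 mM sodium acetate pH 5.0, 2% DMSO, 2 mM TCEP. Heats of dilution were subtracted, and each run was done at least twice.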

[8] = In vivo time to reach maximum plasma concentration value in wistar rat was determined at a dosage of 20 mg/kg; format: ADME, organism-based; design: dose 20 mg/kg
Summary of the method: (§5)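 Wistar rats, single-dose study at 20 mg/kg, compound formulated in PEG400. Plasma Cmax, Tmax, t1/2 and AUC determined.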

[9] = In vitro solubility at was determined; pH=7; format: ADME; summary of the method: as §3
[10] = system: Human immunodeficiency virus 1; experiment: Toxicity value against wild type HIV-1 IIIB was determined; format: functional
Summary of the method: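 MT4 cells (150 000 cells/mL) mock-infected, run in parallel with HIV-infected cultures over an identical compound concentration range. Incubated 3 days at 37 °C, 5% CO₂. Reduced expression of the […] GFP reporter serves as the toxicity marker.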

Caco-2 [11] = experiment: In vitro increase in apparent permeability from apical to basolateral was determined in Caco-2 (human colon carcinoma) cells; format: functional, cell-based; summary of the method: as §1
[12] = In vivo time to reach maximum plasma concentration value in dog was determined at a dosage of 20 mg/kg; format: ADME, organism-based, Canis lupus familiaris; design: dose 20 mg/kg; summary of the method: as §2
[13] = In vivo area under the concentration time curve value in wistar rat was determined at a dosage of 20 mg/kg; format: ADME, organism-based; design: dose 20 mg/kg; summary of the method: as §5
[14] = system: Human immunodeficiency virus 1; experiment: Protease inhibitory activity against HIV-1 r13034 mutant strain was determined; format: functional, organism-based
Rattus norvegicus = species on record: Rattus norvegicus; experiment: In vitro metabolic stability value after 30 min of incubation with liver microsomes of rat was determined; format: functional; settings: Microsome
Summary of the method: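 Compound at 10 µM incubated at 37 °C with dog, human or rat liver microsomes. Residual parent compound quantified directly by LC-MS. Value is percent parent remaining after 30 min.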

[15] = system: Human immunodeficiency virus 1; experiment: Protease inhibitory activity against HIV-1 r13363 mutant strain was determined; format: functional, organism-based
[16] = Maximum plasma concentration value in wistar rat was determined at a dosage of 20 mg/kg; format: ADME, organism-based; design: dose 20 mg/kg; summary of the method: as §5
[17] = system: Human immunodeficiency virus 1; experiment: Protease inhibitory activity against wild type HIV-1 IIIB was determined; format: functional, organism-based
[18] = system: Human immunodeficiency virus 1; experiment: Protease inhibitory activity against HIV-1 GSS004421 mutant strain was determined; format: functional, organism-based
[19] = In vivo half life value in wistar rat was determined at a dosage of 20 mg/kg; format: ADME, organism-based; design: dose 20 mg/kg; summary of the method: as §5
[20] = molecular target: T1, Human immunodeficiency virus type 1 protease; experiment: as §4; remark: listed apart in the source

Compound | Papp (Caco-2 [1]) [×10⁻⁶ cm/s] | pEC50 [6] | Tmax [8] [h] | pCC50 [10] | Papp (Caco-2 [11]) [×10⁻⁶ cm/s] | AUC [13] [ng·h/mL] | pEC50 [14] | Metabolic stability (Rattus norvegicus) [%] | pEC50 [15] | Cmax [16] [ng/mL] | EC50 [17] [nM] | pEC50 [18] | other results
CNc1nc2ccc(S(=O)(=O)N(CC(C)C)C[C@@H](O)[C@H](Cc3ccccc3)NC(=O)O[C@H]3CO[C@H]4OCC[C@H]43)cc2o1 | 24 | 8.13 | 1.4 | < 4.49 | 17.6 | 1200 | 8.61 | 70 | 7.5 | 927 | 2 | 8.07 | AUC [2]: 2030 ng·h/mL; solubility [3]: 10 µg/mL (≈ 16.6 µM); Cmax [4]: 986 ng/mL; half-life [5]: 0.9 h; Kd [7]: 0.9 nM; solubility [9]: < 10 µg/mL; Tmax [12]: 2 h
CC(C)CN(C[C@@H](O)[C@H](Cc1ccccc1)NC(=O)O[C@H]1CO[C@H]2OCC[C@H]21)S(=O)(=O)c1ccc2nc(N)oc2c1 | 23.8 | 8.21 | 1 | < 4.49 | 3.8 | 448 | 8.19 | 90 | 7.6 | 260 | 11.7 | 8.06 | half-life [19]: 1.6 h
CC(C)CN(CC(O)C(Cc1ccccc1)NC(=O)OC1CCOC1)S(=O)(=O)c1ccc(N)cc1 (stereo not drawn) |  |  |  |  |  |  |  |  |  |  |  |  | Kd [20]: 0.4 nM
